Assay outcomes: PubChem, Johns Hopkins Ion Channel Center
MrgX1 PAM: human MrgX1 positive allosteric modulation, primary screen; Q96LB2; MrgX1-HEK293, Fluo-4 calcium flux, FDSS; hits give high values; B-score at 10 µM; 0.63% of 310,000 active;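 active = plate-corrected calcium response at least 3 library SD above typical, normal starting fluorescence, not activating the receptor alone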;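 note: compound read alongside a low EC10 to EC30 dose of BAM8-22 agonist; peak minus trough fluorescence over baseline measured at the second addition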
Target sequence (Q96LB2 whole entry, looked up): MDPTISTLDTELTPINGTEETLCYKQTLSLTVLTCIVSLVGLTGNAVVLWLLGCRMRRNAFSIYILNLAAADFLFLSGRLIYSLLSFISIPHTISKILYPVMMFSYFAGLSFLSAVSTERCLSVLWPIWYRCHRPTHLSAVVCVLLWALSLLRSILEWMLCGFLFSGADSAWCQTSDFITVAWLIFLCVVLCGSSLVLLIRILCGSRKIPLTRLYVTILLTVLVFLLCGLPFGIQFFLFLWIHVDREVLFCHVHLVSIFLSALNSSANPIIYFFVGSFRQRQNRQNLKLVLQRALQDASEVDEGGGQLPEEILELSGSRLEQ
RGS4 act: RGS4 potentiation or activation; 0.92% of 310,000 active; AID 463111; HEK293 M3R/inducible RGS4, carbachol calcium flux Fluo4; hits give low values; B-score at 10 µM;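 active = B-score of the integrated calcium signal more than 4 SD below the library mean, with starting fluorescence not abnormally high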;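 note: negative B-score means reduced calcium response which marks RGS4 activation or potentiation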
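System – HEK293 FlpIn-TREx cells, stable M3R, doxycycline-inducible RGS4 · Reagent – ECmax carbachol challenge · Times – compound preincubation 20 min at room temperature before agonist · Technique – Fluo4 fluorescence kinetic imaging of calcium · Measure – B score of integrated Fluo4 ratio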
MrgX1 ag: activates human MrgX1 receptor signaling; 0.44% of 310,000 active; MrgX1-HEK293 cells, Fluo-4 calcium fluorescence, agonist mode; hits give high values; B-score at 10 µM; Q96LB2;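 active = calcium response B-score plate-corrected fluorescence ratio at least 3 library SD, with starting fluorescence B-score inside 5 SD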
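Material: MrgX1-expressing HEK293 cells / Dosing: compound as first of three additions / Incubation: overnight seeding, then 1 h dark dye loading / Signal: Fluo-4 NW calcium fluorescence / Evaluation: B-scored fluorescence response ratio / Benchmarks: positive and negative control wells on each plate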
MrgX1 antag: blocks BAM8-22 activation of human MrgX1 receptor | MRGX1-HEK293 calcium flux, Fluo-4, BAM8-22 antagonism; hits give low values | Q96LB2 | B-score at 10 µM | 1.3% of 310,000 active;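 active = calcium-response B-score plate-corrected more than 3 library SD below zero, starting fluorescence within 5 deviations, no agonist response on first addition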;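 note: peak minus trough fluorescence over baseline after final BAM8-22 challenge near maximal dose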
RGS4 inh: inhibitors of human RGS4. P49798. HEK293 M3R/RGS4 inducible, Fluo-4 calcium flux; hits give high values; triggered by carbachol at its EC20. B-score at 10 µM. 0.45% of 310,000 active;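 active = B-score, a plate-corrected calcium signal, over three deviations above library mean, with baseline fluorescence within five deviations of library mean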;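 note: RGS4 expression induced by doxycycline in cells with stable M3 receptor; B-score is computed from the integrated fluorescence ratio over baseline after carbachol; higher B-score means a larger calcium signal and so more RGS4 inhibition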
Target sequence (P49798 whole entry, looked up): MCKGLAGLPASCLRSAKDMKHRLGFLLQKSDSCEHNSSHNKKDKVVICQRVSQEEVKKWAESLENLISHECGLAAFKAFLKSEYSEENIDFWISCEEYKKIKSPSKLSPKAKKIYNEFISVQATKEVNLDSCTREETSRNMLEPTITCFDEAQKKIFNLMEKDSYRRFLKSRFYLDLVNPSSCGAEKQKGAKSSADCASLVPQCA
MrgX1 ant reconf: reconfirmed antagonist of human MrgX1 receptor signaling | remaining BAM8-22 calcium response % of control (hits give low values), % at 10 µM | shares compounds with MrgX1 antag | 19% of 2,300 active | AID 602420 | MrgX1-HEK293, BAM8-22 calcium flux, Fluo-4; hits give low values;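 active = remaining agonist calcium response no higher than 100% minus 3 SD of agonist-only control wells, with starting fluorescence near control levels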;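 note: agonist BAM8-22 given at a near maximal EC90 to ECmax level; peak minus minimum fluorescence divided by baseline after agonist addition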
HEK293 Ca flux: counter-screen for MrgX1 antagonists: effect in parental HEK293 cells | shares compounds with MrgX1 antag | Fluo-4 calcium fluorescence, FDSS | fluorescence ratio F(max-min)/F0 at 10 µM | 2% of 4,000 active | AID 624111;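 active = duplicate-averaged calcium fluorescence ratio at least three times the standard deviation of buffer wells, a nonspecific response in parental cells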
HEK293 Ca counter: counter-screen for MrgX1 allosteric activators: effect in parental HEK293 cells. 0.4% of 4,000 active. fluorescence ratio F(max-min)/F0 at 10 µM. parental HEK293 calcium flux, Fluo-4 fluorescence ratio; hits give high values. shares compounds with MrgX1 antag;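 active = calcium fluorescence ratio, averaged over duplicates, at least 3 SD of the buffer-well ratio, meaning a nonspecific response in receptor-free cells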;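 note: untransfected parental HEK293 lacking MrgX1 used as counterscreen for MrgX1 allosteric activators; fluorescence change taken during the second addition on a kinetic imager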
HEK293 Ca cntr2: counter-screen for MrgX1 activators: effect in parental HEK293 cells. shares compounds with MrgX1 antag. Fluo-4 calcium fluorescence (FDSS); hits give high values. fluorescence ratio F(max-min)/F0 at 10 µM. 8.7% of 4,000 active;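 active = calcium fluorescence ratio at least three times the spread of buffer wells, meaning a non-specific response in parental cells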
Of the large screens only hits and unclear results are named; the others gave an inactive call (follow-up assays come after a bar, where shown). Hits are enriched below; roughly 3.5% of the tested compounds scored in any of these assays.

COc1ccc(CNc2nc(-c3ccccc3)nn2C(=O)c2cccs2)cc1	MrgX1 antag -4.9 | MrgX1 ant reconf inactive | HEK293 Ca flux inactive | HEK293 Ca counter inactive | HEK293 Ca cntr2 55
O=C(Nc1cccnc1)C1CCN(S(=O)(=O)c2ccc(Cl)cc2)CC1	MrgX1 antag -7.89 | MrgX1 ant reconf inactive | HEK293 Ca flux inactive | HEK293 Ca counter inactive | HEK293 Ca cntr2 inactive
COc1cc(NC(=O)CN2C(=O)C(C)N(c3ccc(C)cc3)C2=O)cc(OC)c1 (centres undefined)	MrgX1 antag -6.5 | MrgX1 ant reconf inactive | HEK293 Ca flux inactive | HEK293 Ca counter inactive | HEK293 Ca cntr2 inactive
CCc1ccc2c(c1)C(NC(C)=O)C(=O)N2CCN1CCOCC1 (centres undefined)	MrgX1 antag -9.7 | MrgX1 ant reconf inactive | HEK293 Ca flux inactive | HEK293 Ca counter inactive | HEK293 Ca cntr2 inactive
Cc1nn(C)cc1CN(C)C(=O)c1nn2c(c1Cl)NC(c1cccs1)CC2C(F)(F)F (centres undefined)	MrgX1 antag -5 | MrgX1 ant reconf 74% | HEK293 Ca flux inactive | HEK293 Ca counter inactive | HEK293 Ca cntr2 inactive
COc1cccc2sc(=NC(=O)CS(=O)(=O)c3ccc(Cl)cc3)n(C)c12	none
CC1(C)CC2CC(C)(CN2CC(=O)C(C#N)c2ccccc2)C1 (centres undefined)	MrgX1 antag -8.69 | MrgX1 ant reconf inactive | HEK293 Ca flux inactive | HEK293 Ca counter inactive | HEK293 Ca cntr2 inactive
O=C(NCc1ccc2c(c1)OCO2)NC12CC3CC(CC(C3)C1)C2	none
CCCn1c(=O)c2c(nc3n2CCCN3CCc2ccc(OC)c(OC)c2)n(C)c1=O	MrgX1 antag -4.8 | MrgX1 ant reconf inactive | HEK293 Ca flux inactive | HEK293 Ca counter inactive | HEK293 Ca cntr2 inactive
CC(=O)/C(N=Nc1cccc(C(F)(F)F)c1)=C(\C)O	none
c1ccc(-c2ccc(OCCCNC3CCCC3)cc2)cc1	none
O=C(NC(Cc1ccccc1)C(=O)O)OCc1ccccc1 (centres undefined)	none
CC(=O)Nc1nc(C(=O)O)cs1	MrgX1 antag -4.9 | MrgX1 ant reconf 81% | HEK293 Ca flux inactive | HEK293 Ca counter inactive | HEK293 Ca cntr2 inactive
Cc1ccc(CC(=O)NCc2ccc(F)cc2)cc1	MrgX1 antag -5 | MrgX1 ant reconf inactive | HEK293 Ca flux inactive | HEK293 Ca counter inactive | HEK293 Ca cntr2 inactive
CCOC(=O)[C@@H]1[C@H]2COc3ccc(Br)cc3[C@@H]2N2C(=O)N(c3ccc(C)cc3)C(=O)[C@]12C	none
COc1cccc(/C=C(/C(=O)OCC(=O)NCC2CCCO2)c2ccccc2)c1 (centres undefined)	none
O=C(CSc1nnc(CN2CCCCCC2=O)n1-c1ccccn1)NCC(F)(F)F	MrgX1 antag -4.6 | MrgX1 ant reconf inactive | HEK293 Ca flux inactive | HEK293 Ca counter inactive | HEK293 Ca cntr2 inactive
Cc1n[nH]c(C)c1S(=O)(=O)N1CCN(c2ccccn2)CC1	none
COc1ccccc1OCC(=O)Nc1ccc(S(=O)(=O)NC(C)=O)cc1	MrgX1 antag -6.7 | MrgX1 ant reconf inactive | HEK293 Ca flux inactive | HEK293 Ca counter inactive | HEK293 Ca cntr2 inactive
CCOc1cccc(/C=N/NC(=O)c2ccc3c(c2)OCCO3)c1O	none
CCOc1cc(/C=C(\C#N)C(=O)Nc2cccc(C(=O)O)c2)cc(Br)c1OC(=O)c1ccc(OC)cc1	RGS4 act -8.1, MrgX1 antag -10 | MrgX1 ant reconf inactive | HEK293 Ca flux inactive | HEK293 Ca counter inactive | HEK293 Ca cntr2 50
Cc1ccc(NC(=O)NNC(=O)c2snnc2C)cc1	none
O=C1CC(C(=O)O)C2(CCCC2)O1 (centres undefined)	MrgX1 antag -5.2 | MrgX1 ant reconf inactive | HEK293 Ca flux inactive | HEK293 Ca counter inactive | HEK293 Ca cntr2 inactive
NC(=O)c1ccccc1OCC(=O)Nc1ccc(Cl)c(Cl)c1	none
COc1cc2c(cc1OC)C(c1cccc(Cl)c1Cl)CC(=O)N2 (centres undefined)	none
COC1=CC(=O)CC(C)C12Oc1cc(OC)cc(OC)c1C2=O (centres undefined)	MrgX1 antag -5.91 | MrgX1 ant reconf inactive | HEK293 Ca flux inactive | HEK293 Ca counter inactive | HEK293 Ca cntr2 inactive
COc1cc(-c2nnn(CC#N)n2)ccc1OCc1ccccc1	MrgX1 antag -4.7 | MrgX1 ant reconf inactive | HEK293 Ca flux inactive | HEK293 Ca counter inactive | HEK293 Ca cntr2 inactive
Cc1nc2cc(-c3ccc(Cl)cc3)nn2c(C)c1CCC(=O)NCc1ccco1	none
CCOC(=O)C1=C(COC(=O)/C=C/c2ccccc2F)NC(=O)NC1C (centres undefined)	none
Cc1cc(C(=O)CSc2nc3ccccc3[nH]2)c(C)n1CC1CCCO1 (centres undefined)	MrgX1 antag -8.1 | MrgX1 ant reconf 9.7% | HEK293 Ca flux inactive | HEK293 Ca counter inactive | HEK293 Ca cntr2 inactive
CC(=O)N1CCN(C2=Nc3cccc4cccc2c34)CC1	none
Cc1ccc(/C=N/NC(=O)CSc2nc3ccccc3c(=O)n2-c2ccccc2C)s1	none
Cc1cc(Nc2ccccc2Cl)c2ccccc2n1	none
Cc1cccc(C)c1OCC(=O)Nc1ncn[nH]1	none
COc1ccc(OC)c(S(=O)(=O)N2CCN(c3ccccc3)CC2)c1	none
O=C1CC(c2ccccc2)Sc2nc(-c3ccccc3)c(-c3ccccc3)n21 (centres undefined)	none
CCCCNC(=O)COC(=O)c1ccc(C)c(NC(=O)c2ccco2)c1	none
O=C(CN1C(=O)CCC1=O)NC(=O)NC1CCCC1	none
Cc1c(Br)c(O)c(Br)c(O)c1/C=N/n1c(-c2ccccc2)n[nH]c1=S	none
Cc1nn2c(NCCN3CCOCC3)c3c(nc2c1-c1ccccc1)CCCC3	MrgX1 antag -5.91 | MrgX1 ant reconf inactive | HEK293 Ca flux inactive | HEK293 Ca counter inactive | HEK293 Ca cntr2 inactive
Cc1ccc(C)c2nc3sc(C(=O)N4CCCc5ccccc54)c(N)c3cc12	RGS4 act -7, MrgX1 antag -5.44 | MrgX1 ant reconf inactive | HEK293 Ca flux inactive | HEK293 Ca counter inactive | HEK293 Ca cntr2 51.1
CN(C(=O)COC(=O)c1cccnc1Nc1cccc(C(F)(F)F)c1)C1CCS(=O)(=O)C1 (centres undefined)	MrgX1 antag -5.7 | MrgX1 ant reconf inactive | HEK293 Ca flux inactive | HEK293 Ca counter inactive | HEK293 Ca cntr2 inactive
O=C(Nc1nc2ccccc2[nH]1)c1ccc(Cl)cc1	none
COc1ccccc1NC(=S)N(Cc1ccco1)Cc1cc2cc(C)c(C)cc2[nH]c1=O	none
CCOCCCNC(=S)N1CCCN(c2nc3cc(C)c(C)cc3cc2C#N)CC1	none
CCCCc1nc2cc(C(=O)N3CCC(OCCOC)CC3)ccc2o1	none
